{"data": "Measurements of several laboratories", "cell line": "MDA-MB-231", "observed": "cell growth or viability", "note": "Protocols differ between the studies behind these lines."}
{"Compound": "COc1cc2c(cc1O)CCN(Cc1cccc([N+](=O)[O-])c1)C2", "method": "WST-1", "time": "96 h", "quantity": "GI50", "value": "> 100 µM"}
{"Compound": "C[C@]12CC[C@@H]3c4ccc(O)cc4CC[C@H]3[C@@H]1CC[C@@H]2O", "method": "ATP luminescence", "time": "72 h", "quantity": "EC50", "value": "35.8 µM"}
{"Compound": "CC(=O)O[C@H]1C(=O)[C@@]2(C)[C@H]([C@H](OC(=O)c3ccccc3)[C@]3(O)C[C@H](OC(=O)[C@H](O)[C@@H](NC(=O)c4ccccc4)c4ccccc4)C(C)=C1C3(C)C)[C@]1(OC(C)=O)CO[C@@H]1C[C@@H]2O", "method": "WST-1", "time": "96 h", "quantity": "GI50", "value": "0.002 µM"}
{"Compound": "COc1cccc2c1C(=O)c1c(O)c3c(c(O)c1C2=O)C[C@@](O)(C(=O)CO)C[C@@H]3O[C@H]1C[C@H](N)[C@H](O)[C@H](C)O1", "method": "MTT", "tested at": "3.125 µM", "time": "24 h", "quantity": "viability", "value": "52.6%"}
{"Compound": "Cc1ccc2nc(-c3ccncc3)[nH]c2c1", "method": "MTT", "time": "48 h", "quantity": "IC50", "value": "74.6 µM"}
{"Compound": "CCc1cc(CN2CCc3cc(OS(N)(=O)=O)c(OC)cc3C2)cc(CC)c1CC", "method": "WST-1", "time": "96 h", "quantity": "GI50", "value": "5.7 µM"}
{"Compound": "Cc1ccc2nc(-c3ccc(F)cc3)n(Cc3ccccc3)c2c1", "method": "MTT", "quantity": "IC50", "value": "28.5 µM"}
{"Compound": "COc1cc2c(cc1O)CCN(Cc1cc(Cl)c(OC)c(OC)c1)C2", "method": "WST-1", "time": "96 h", "quantity": "GI50", "value": "0.4 µM"}
{"Compound": "Cc1ccc2nc(-c3cccc([N+](=O)[O-])c3)[nH]c2c1", "method": "MTT", "time": "48 h", "quantity": "IC50", "value": "> 100 µM"}
{"Compound": "CCCCCCCC(=O)NCC(=O)OC", "method": "MTT", "tested at": "10 µM", "time": "48 h", "quantity": "inhibition", "value": "10%"}
{"Compound": "Cc1ccc2nc(-c3ccc(Cl)c(Cl)c3)n(Cc3ccccc3)c2c1", "method": "MTT", "quantity": "IC50", "value": "83.2 µM"}
{"Compound": "O=C1CCCCC1=C1Sc2nc3ccc(S(=O)(=O)N4CCCC4)cc3nc2S1", "method": "MTT", "tested at": "100 µM", "time": "24 h", "quantity": "viability", "value": "8.2%"}
{"Compound": "Cc1ccc2nc(-c3ccc([N+](=O)[O-])cc3)[nH]c2c1", "method": "MTT", "time": "48 h", "quantity": "IC50", "value": "17.6 µM"}
{"Compound": "O=C(c1cc(Cc2n[nH]c(=O)c3ccccc23)ccc1F)N1CCN(C(=O)C2CC2)CC1", "method": "ATP luminescence", "time": "7 days", "quantity": "EC50", "value": "~5 µM"}
{"Compound": "O=[N+]([O-])c1ccc(-c2nc3ccccc3n2Cc2ccccc2)cc1", "method": "MTT", "quantity": "IC50", "value": "8.32 µM"}
{"Compound": "COc1cc2c(cc1OS(N)(=O)=O)CCN(Cc1cccc(C(C)=O)c1)C2", "method": "WST-1", "time": "96 h", "quantity": "GI50", "value": "0.983 µM"}
{"Compound": "C[C@]12CCCN1CC1=NNC(=O)c3cc(F)cc4[nH]c2c1c34", "method": "ATP luminescence", "time": "7 days", "quantity": "EC50", "value": "~9 µM"}
{"Compound": "COc1cc2c(cc1O)CCN(Cc1cccc(NC(C)=O)c1)C2", "method": "WST-1", "time": "96 h", "quantity": "GI50", "value": "> 100 µM"}
{"Compound": "N#CC(C(=O)Nc1cccc(C(F)(F)F)c1)=C1Sc2nc3ccc(S(=O)(=O)N4CCCC4)cc3nc2S1", "method": "MTT", "tested at": "3.125 µM", "time": "24 h", "quantity": "viability", "value": "77.1%"}
{"Compound": "COc1cc(OC)c(CN2CCc3cc(OS(N)(=O)=O)c(OC)cc3C2)c(OC)c1", "method": "WST-1", "time": "96 h", "quantity": "GI50", "value": "> 100 µM"}
{"Compound": "CCOc1cc(CN2CCc3cc(OS(N)(=O)=O)c(OC)cc3C2)cc(OCC)c1OCC", "method": "WST-1", "time": "96 h", "quantity": "GI50", "value": "4.4 µM"}
{"Compound": "COc1cc2c(cc1OS(N)(=O)=O)CCN(Cc1cccc(NC(C)=O)c1)C2", "method": "WST-1", "time": "96 h", "quantity": "GI50", "value": "> 100 µM"}
{"Compound": "CCOC(=O)C(C(C)=O)=C1Sc2nc3ccc(S(=O)(=O)N4CCCC4)cc3nc2S1", "method": "MTT", "tested at": "100 µM", "time": "24 h", "quantity": "viability", "value": "3.7%"}
{"Compound": "COc1cc2c(cc1OS(N)(=O)=O)CCN(Cc1cccc(OC(F)(F)F)c1)C2", "method": "WST-1", "time": "96 h", "quantity": "GI50", "value": "2.29 µM"}
{"Compound": "Clc1ccc(-c2nc3ccccc3n2Cc2ccccc2)cc1", "method": "MTT", "quantity": "IC50", "value": "35 µM"}
{"Compound": "COc1cc2c(cc1OS(N)(=O)=O)CCN(Cc1cccc(OC)c1OC)C2", "method": "WST-1", "time": "96 h", "quantity": "GI50", "value": "0.888 µM"}
{"Compound": "COc1ccc(-c2cn(-c3cc(=O)oc4ccc(Br)cc34)nn2)cc1", "method": "imaging", "time": "72 h", "quantity": "CC50", "value": "10.7 µM"}
{"Compound": "CCc1cccc(CN2CCc3cc(OS(N)(=O)=O)c(OC)cc3C2)c1", "method": "WST-1", "time": "96 h", "quantity": "GI50", "value": "8 µM"}
{"Compound": "CCOc1cc(-c2nc3ccc(C)cc3[nH]2)ccc1O", "method": "MTT", "time": "48 h", "quantity": "IC50", "value": "> 100 µM"}
